A selection: hits, their analogues and other compounds. The true share with any hit is near 0.58%.
V1aR counter: agonists of human V1a receptor, primary screen, counter-screen for OXTR agonist project, fluorescence, CHO-V1R cells; Vasopressin V1a receptor (Homo sapiens), P37288; Fluo-8 calcium fluorescence, agonist mode; 0% DMSO, 100% 3 nM vasopressin; activation, % at 3 µM; 0.25% of 320,000 active; AID 2797, 2010;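 active means activation above the mean activation of all tested compounds plus 3 SD, per screening run, cut at about 20% in these data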;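 further: signal is peak over basal fluorescence ratio across a 100 second FLIPR read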
OXTR ag: human OXTR agonists, primary screen, fluorescence, CHO-OTR cells, Fluo-8 calcium; Oxytocin receptor (Homo sapiens), P30559; Fluo-8 calcium fluorescence; normalized: DMSO 0%, oxytocin 100%; activation, % at 3 µM; 0.32% of 320,000 active; AID 2435, 2010;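 active means activation above the mean of all tested compounds plus 3 SD, cutoff set per screening run, cut at about 20% in these data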;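 further: peak over basal fluorescence ratio from a 100 s FLIPR kinetic read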
OXTR potentiator: human OXTR potentiators, primary screen, fluorescence, CHO-OTR cells, Fluo-8 calcium; Oxytocin receptor (Homo sapiens), P30559; Fluo-8 calcium fluorescence, potentiator mode; 0% = oxytocin EC15, 100% = EC100; activation, % at 3 µM; 0.061% of 320,000 active; AID 2445, 2010;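 active means activation above that plate's cutoff, the mean activation of tested compounds plus 3 SD, cut at about 6.6% in these data, passing the limit was not always enough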
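Assay system: CHO-OTR cells, human receptor / Also added: oxytocin at about EC15, sub-maximal agonist stimulus / Dosing: single dose, 3.0 µM nominal final compound concentration / Incubation: 6 min pre-incubation, 100 s read / Technique: Fluo-8 calcium dye fluorescence / Read-out: % activation vs EC15 and EC100 oxytocin / Benchmarks: EC15 oxytocin low, 75 nM oxytocin high / Replicates: singlicate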
TRPML3 agonist: human TRPML3 channel agonists, primary screen, cell-based, HEK293 TRPML3-YFP, Fluo-8 calcium fluorescence, 3 µM; activation, % at 3 µM; 0.29% of 220,000 active; 100% = the carbachol control signal; Mucolipin-3 (Homo sapiens), Q8TDD5;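 active means activation above its plate's cutoff, the mean activation of the plate's test wells plus 3 SD, cut at about 12% in these data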
Target sequence (Q8TDD5 whole entry, looked up): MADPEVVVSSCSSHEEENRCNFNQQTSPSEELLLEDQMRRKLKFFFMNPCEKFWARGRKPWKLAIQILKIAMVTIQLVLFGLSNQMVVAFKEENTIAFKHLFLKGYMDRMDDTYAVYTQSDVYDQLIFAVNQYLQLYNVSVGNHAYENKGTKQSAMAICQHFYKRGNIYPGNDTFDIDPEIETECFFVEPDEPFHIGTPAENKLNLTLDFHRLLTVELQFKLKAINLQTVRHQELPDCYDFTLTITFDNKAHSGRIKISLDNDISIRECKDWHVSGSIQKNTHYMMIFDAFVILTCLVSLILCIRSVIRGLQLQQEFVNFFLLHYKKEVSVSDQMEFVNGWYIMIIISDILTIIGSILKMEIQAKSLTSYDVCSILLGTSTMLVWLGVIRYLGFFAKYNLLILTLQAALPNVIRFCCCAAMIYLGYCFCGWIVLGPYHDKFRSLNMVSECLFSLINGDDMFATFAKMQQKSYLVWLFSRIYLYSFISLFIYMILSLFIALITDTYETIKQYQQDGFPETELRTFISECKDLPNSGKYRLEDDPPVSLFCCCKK
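Test system: TRPML3-YFP stable HEK293 cells. Doses: single point at 3 µM. Incubation: dye loading 1 h 37 °C then 30 min ambient, 125 s read. Signal: Fluo-8 calcium dye fluorescence, ex 470-495, em 515-575 nm. Measure: percent activation from peak-to-basal fluorescence ratio, scaled between DMSO and carbachol.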
zfTRPN1 agonist: zebrafish TRPN1 channel agonists, primary screen, cell-based, HEK293, calcium fluorescence. activation, % at 3 µM. 0.18% of 220,000 active. HEK293 zebrafish TRPN1-YFP, Fluo-8 calcium fluorescence; 100% = response to 87 µM carbachol. transient receptor potential cation channel N1 (TRPN1/NompC), Danio rerio. AID 1424, 2008;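 active means activation above its plate's cutoff, the mean activation of test wells on that plate plus 3 SD, cut at about 19% in these data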
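Material: zebrafish TRPN1-YFP in HEK293 cells. Doses: one dose of 3 µM, 0.3% DMSO. Incubation: dye 1 h 37 °C plus 30 min RT. Measured by: intracellular calcium fluorescence with Fluo-8.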
Large screens that a line does not name were inactive; ! = not active in a repeat.

O=C(Nc1ccccc1)Nc1ncc([N+](=O)[O-])s1	TRPML3 agonist 17.0, zfTRPN1 agonist 22.2 (no result: V1aR counter, OXTR ag, OXTR potentiator)
Cc1ccc(S(=O)(=O)CCN2CCN(c3ccccn3)CC2)cc1	none
Cc1c(-c2ccc(O)cc2)nc2nc(-c3ccccc3)c(-c3ccccc3)nn12	V1aR counter 280, OXTR ag 144
CCC(C)(C)C1CCc2[nH]nc(C(=O)NC3CCCCC3)c2C1 (stereo not given)	none (no result: TRPML3 agonist, zfTRPN1 agonist)
COc1ccc(C(=O)CSc2nnc(CNC(=O)c3ccccc3)n2C)cc1	none (no result: TRPML3 agonist, zfTRPN1 agonist)
Cc1csc(N/N=C/c2ccc([N+](=O)[O-])cc2)n1	none (no result: TRPML3 agonist, zfTRPN1 agonist)
CC1=C/C(=N\OS(=O)(=O)c2ccccc2)C(C(C)C)=CC1=O	TRPML3 agonist 35.3
Cc1ccc(S(=O)(=O)/N=C2/NC(=O)/C(=C/c3cc([N+](=O)[O-])ccc3O)S2)cc1	V1aR counter 34, OXTR ag 26 (no result: TRPML3 agonist, zfTRPN1 agonist)
O=C(O)c1cccc(-n2c(/C=C/c3ccccc3)nc3ccccc3c2=O)c1	none (no result: TRPML3 agonist, zfTRPN1 agonist)
CCOCc1nnc(NC(=O)C2c3ccccc3Oc3ccccc32)s1	V1aR counter 22, OXTR ag 30
O=C(C[C@H]1C/C=C\C[C@H](Cc2ccc(F)cc2)C(=O)O[C@@H](c2ccccc2)CNC1=O)N[C@H](CO)Cc1ccccc1	V1aR counter 59.8, OXTR ag 44.6 (no result: TRPML3 agonist, zfTRPN1 agonist)
COc1ccc(CCN2CCC(Nc3nc4ccccc4n3Cc3ccc(F)cc3)CC2)cc1	V1aR counter 37, OXTR ag 45
O=C(O)c1sccc1SCc1ccc(Cl)c(Cl)c1	V1aR counter 22
Cc1ccc(C(=O)NNC(=S)NC(=O)c2ccc(Cl)cc2Cl)cc1	V1aR counter 117, OXTR ag 101, TRPML3 agonist 43, zfTRPN1 agonist 70
Cc1ccc(NC(=O)c2cc3ccccc3oc2=N)cc1	none (no result: TRPML3 agonist, zfTRPN1 agonist)
CC1=Nc2ccccc2/C1=C/c1sc(=S)n(-c2cccc(C(=O)O)c2)c1O	TRPML3 agonist 18, zfTRPN1 agonist 20 (no result: V1aR counter, OXTR ag, OXTR potentiator)
CCn1c(=O)c(C(=O)NNC(=O)c2ccccc2F)c(O)c2ccccc21	V1aR counter 52, OXTR ag 28 (no result: TRPML3 agonist, zfTRPN1 agonist)
O=C1/C(=C\c2c(NCCOCCO)nc3ccccn3c2=O)SC(=S)N1Cc1ccco1	V1aR counter 56, OXTR ag 40 (no result: TRPML3 agonist, zfTRPN1 agonist)
CCOc1cc(CNCCc2ccc(S(N)(=O)=O)cc2)ccc1OCc1ccc(Cl)cc1	V1aR counter 27.2, OXTR ag 37.0
CC(C)Cc1ccc(C(C)C(=O)Nc2nccs2)cc1 (stereo not given)	V1aR counter 28.6, OXTR ag 31.9
COc1ccccc1C(=O)NNC(=S)NC(=O)c1cccs1	V1aR counter 51, OXTR ag 30 (no result: TRPML3 agonist, zfTRPN1 agonist)
Cc1c(NC(=O)CCSc2ccc(Cl)cc2)c(=O)n(-c2ccccc2)n1C	none
CCN(CC(=O)Nc1cc(Cl)ccc1C)C(=O)c1oc2ccc(OC)cc2c1C	none (no result: TRPML3 agonist, zfTRPN1 agonist)
Cc1ccc(Cl)cc1NC(=O)CC(O)(C(F)(F)F)C(F)(F)F	TRPML3 agonist 13.1, zfTRPN1 agonist 19.9
COc1ccc(C(=O)CSc2nnc(-c3ccc(C)cc3)o2)cc1	none
N#Cc1c(SCC(=O)Nc2nncs2)sc2c(O)cc(=O)[nH]c12	none (no result: TRPML3 agonist, zfTRPN1 agonist)
CCC(NS(=O)(=O)c1c(C)[nH]c(=O)[nH]c1=O)C12CC3CC(CC(C3)C1)C2 (stereo not given)	none
CCN1C/C(=C/c2ccc(N3CCOCC3)cc2)C(=O)/C(=C/c2ccc(N3CCOCC3)cc2)C1	V1aR counter 22, OXTR ag 26
Cc1ccc(S(=O)(=O)N2CCN(C(=O)C(C)Cn3cncn3)CC2)cc1C (stereo not given)	none (no result: TRPML3 agonist, zfTRPN1 agonist)
CC(=O)Nc1ccc(S(=O)(=O)N(C)CC(=O)N/N=C/c2cccs2)cc1	none (no result: TRPML3 agonist, zfTRPN1 agonist)
CC(CCC(C)C(C)(C)C)[C@@H]1CC[C@H]2C3C[C@H](OS(O)(=S)=S)[C@H]4C[C@H](OS(O)(=S)=S)[C@@H](OS(O)(=S)=S)C[C@]4(C)[C@H]3CC[C@]12C (stereo not given in full) (tested in a mixture with another compound)	V1aR counter 71!, OXTR ag 58 (no result: TRPML3 agonist, zfTRPN1 agonist)
Cc1sc(NC(=O)c2ccco2)c(C(c2cccnc2)N2CCN(CCO)CC2)c1C (stereo not given)	none
COc1ccc(-c2ccc3nnc(SCC(=O)N4CCCC4)n3n2)cc1	none (no result: TRPML3 agonist, zfTRPN1 agonist)
COc1ccccc1C(=O)NC(=S)NNC(=O)c1sc2ccccc2c1Cl	V1aR counter 25, OXTR ag 46
O=C(O)c1ccc2c(c1)OCCCO2	none
O=C(COC(=O)c1ccccc1NC(=O)c1ccco1)NC1CCCCC1	none
O=C(Nc1ccccc1)Nc1cccc(C(F)(F)F)c1	TRPML3 agonist 14, zfTRPN1 agonist 24
CCCc1nnc(NC(=O)Cn2c(=O)oc3ccccc32)s1	none
CC(C)(C)C(=O)/C=c1\s/c(=C\c2ccc(-c3ccc([N+](=O)[O-])cc3)o2)c(=O)n1CC(=O)NC(N)=O	V1aR counter 46.8, OXTR ag 36.2, TRPML3 agonist 16.1, zfTRPN1 agonist 30.8
CC(Oc1cc2oc(=O)cc(-c3ccccc3)c2cc1Cl)C(=O)NCC1CCC(C(=O)O)CC1 (stereo not given)	none (no result: TRPML3 agonist, zfTRPN1 agonist)
OCCCc1nc2n(n1)C(c1cccs1)C=C(c1ccccc1)N2 (stereo not given)	V1aR counter 50, OXTR ag 82
Cn1cc(C2=C(c3ccc(Cl)cc3Cl)C(=O)NC2=O)c2ccccc21	V1aR counter 31.3, OXTR ag 29.0 (no result: TRPML3 agonist, zfTRPN1 agonist)
O=C1/C(=C/c2cccc(Cl)c2)CSc2sccc21	none
CC(=O)N1CCN(c2ccc(NC(=O)c3cc4ccccc4o3)cc2)CC1	none (no result: TRPML3 agonist, zfTRPN1 agonist)
CC1CN(C(=O)c2ccc(S(=O)(=O)Nc3cccc(C(F)(F)F)c3)cc2)CC(C)O1 (stereo not given)	V1aR counter 21.4, OXTR ag 25.8 (no result: TRPML3 agonist, zfTRPN1 agonist)
CCOc1ccc(-c2c(C(=O)N/N=C/c3ccc(OC)cc3)nnn2-c2nonc2N)cc1	V1aR counter 27, OXTR ag 37
CC(=O)Nc1ccc(Sc2ncccc2C(=O)Nc2ccc(F)cc2)cn1	V1aR counter 70, OXTR ag 79, TRPML3 agonist 35, zfTRPN1 agonist 46
CCOc1ccc(NS(=O)(=O)c2ccc(NC(=S)NC(=O)CC(C)C)cc2)cc1	V1aR counter 22.9, OXTR ag 20.4
O=C(Nc1cccc([N+](=O)[O-])c1)Nc1cccs1	TRPML3 agonist 13.3, zfTRPN1 agonist 19.7
COC(=O)CSc1nc(-c2ccc(F)cc2)cc(C(F)(F)F)n1	none
COc1cc(/C=C2\SC(=S)N(NC(=O)c3cccnc3)C2=O)ccc1O	none
CN1/C(=C\C=C2/C(=O)Oc3ccccc3C2=O)C(C)(C)c2ccccc21	V1aR counter 261.4, OXTR ag 366.8, TRPML3 agonist 129.7, zfTRPN1 agonist 153.8
CC(C)c1ccc(CNC(=O)C(=O)Nc2nccs2)cc1	none
COC(=O)c1ccc(NC(=O)Nc2ccc(F)cc2F)cc1	none
Cc1noc(C)c1COC(=O)c1ccc(F)c(S(=O)(=O)N2CCCCC2)c1	none
